Hits are enriched below; roughly 2.2% of the tested compounds scored in any of these assays.
ABHD4 inh – ABHD4 (mouse) inhibition, primary FP screen. Q8VD66. purified mABHD4, FP-Rh probe fluorescence polarization. inhibition, % at 8.92 µM. 370,000 compounds, 0.54% hits. AID 720543;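 active means inhibition exceeding the mean over every tested compound plus 3 SD, cut at about 30% in these data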;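 further: 0% = plate median of compound wells and 100% = S159A mutant with DMSO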
Target sequence (Q8VD66 whole entry, looked up): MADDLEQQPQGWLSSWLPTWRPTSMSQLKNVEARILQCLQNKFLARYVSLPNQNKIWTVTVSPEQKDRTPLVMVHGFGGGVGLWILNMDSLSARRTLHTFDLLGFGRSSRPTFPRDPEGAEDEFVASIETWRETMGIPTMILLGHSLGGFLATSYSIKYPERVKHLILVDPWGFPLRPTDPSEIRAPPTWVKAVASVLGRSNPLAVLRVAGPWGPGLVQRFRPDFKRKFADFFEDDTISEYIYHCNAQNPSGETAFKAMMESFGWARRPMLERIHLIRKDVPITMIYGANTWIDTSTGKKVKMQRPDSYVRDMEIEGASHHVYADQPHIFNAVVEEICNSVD
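Test system: mouse ABHD4 enzyme, wild type. Reagent: FP-Rh fluorescent activity-based probe, added after compound pre-incubation. Timing: pre-incubation 45 min, probe exposure 60 min, at 25 °C. Technique: FP readout, ex 525 nm / em 598 nm. Benchmarks: high control S159A mutant with DMSO, low control median of compound wells.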
TDP2 absorb – blocks human TDP2 phosphodiesterase activity | recombinant TDP2, T5PNP hydrolysis, p-nitrophenol absorbance 415 nm | inhibition, % at 12.8 µM | 370,000 compounds, 0.34% hits | AID 720702;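 active means inhibition above the mean of all tested compounds plus 3 SD, set per campaign, cut at about 25% in these data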;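 further: 0% = DMSO with enzyme and 100% = buffer with substrate but no TDP2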
Target sequence (O95551 whole entry, looked up): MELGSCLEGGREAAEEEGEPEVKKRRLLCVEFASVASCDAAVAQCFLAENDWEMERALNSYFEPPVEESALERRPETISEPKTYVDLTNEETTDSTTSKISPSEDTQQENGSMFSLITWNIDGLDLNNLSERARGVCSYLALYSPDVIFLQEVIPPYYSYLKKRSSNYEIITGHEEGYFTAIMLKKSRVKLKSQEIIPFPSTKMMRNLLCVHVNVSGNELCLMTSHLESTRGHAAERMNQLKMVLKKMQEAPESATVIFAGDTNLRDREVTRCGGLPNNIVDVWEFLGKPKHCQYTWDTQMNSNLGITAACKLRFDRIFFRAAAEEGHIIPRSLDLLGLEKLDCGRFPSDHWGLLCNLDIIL
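Test system: human TDP2 enzyme; Input: 120 nM TDP2 per well; Buffer or medium: Mg2+-containing Tris-HCl buffer, pH 7.5; Reagent: 5 mM T5PNP; Dosing: 12.8 µM single point, 1% DMSO; Incubation: reaction 2 h, 37 °C; Detection: p-Nitrophenol epi absorbance; Read-out: % inhibition relative to enzyme-containing and enzyme-free wells; Replicates: single well per compound.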
TCR-CD3 inh – blocks the human TCR-CD3 interaction; TAMRA-labeled TCR probe fluorescence, biochemical; inhibition, % at 9.4 µM; 360,000 compounds, 0.37% hits; in the data active means inhibition above about 19%;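 further: recombinant mutant TCR 2C K166C tagged with TAMRA read by polarization; 0% = receptor in buffer alone and 100% = receptor with positive control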
LEDGF integ inh – blocks HIV-1 LEDGF/p75-dependent DNA integration. TR-FRET IN-LEDGF/p75 DNA integration, Eu/Cy5. inhibition, % at 3.7 µM. 370,000 compounds, 0.64% hits;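 active means inhibition above the screen-wide mean plus 3 SD, cut at about 13% in these data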;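 further: signal is the Cy5 over europium emission ratio at 671 and 618 nm; 0% = plate median of compound wells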
HTRA1 inhibitor – blocks human HTRA1 serine peptidase; Q92743; recombinant HTRA1, FP-rhodamine activity-based probe, fluorescence polarization; inhibition, % at 5.96 µM; 340,000 compounds, 0.5% hits; in the data active means inhibition above about 36%;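 further: 0% = enzyme with DMSO and 100% = wells lacking enzyme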
SIAE primary – human SIAE inhibition, primary screen | AID 1053197 | inhibition, % at 9.66 µM | SIAE FP-Rh probe binding, fluorescence polarization | 370,000 compounds, 0.69% hits;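 active means inhibition above a cutoff: mean of compounds within the control limits plus 3 SD of those, cut at about 17% in these data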;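 further: 0% = plate median of compound wells and 100% = probe without SIAE protein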
ABHD4 confirm – ABHD4 (mouse) inhibition, FP confirmation; 1,800 compounds, 55% hits; inhibition, % at 8.92 µM; purified mABHD4, FP-Rh probe fluorescence polarization; shares compounds with ABHD4 inh;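 active means mean inhibition across replicates above the hit cutoff set in the primary screen, cut at about 30% in these data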;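 further: 0% = wild-type ABHD4 with DMSO and 100% = catalytically dead S159A mutant with DMSO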
* = called active by the depositor.

Screening CN1CCN(c2nc(NCc3ccco3)nc(N)c2[N+](=O)[O-])CC1 returned ABHD4 inh 0.6, TDP2 absorb 18.6, TCR-CD3 inh -0.5, LEDGF integ inh 1.2, HTRA1 inhibitor 4.8 and SIAE primary 16.2.
For CCOc1cccc(C=NNc2ccc(S(=O)(=O)Nc3ccccc3C(=O)O)cc2[N+](=O)[O-])c1O the results were ABHD4 inh 61.9*, TDP2 absorb -3.6, TCR-CD3 inh 2.6, LEDGF integ inh -1.8, HTRA1 inhibitor 14.0, SIAE primary -0.7 and ABHD4 confirm 66.1*.
O=C(NCCc1ccc(F)cc1)c1ccc(Sc2ccccc2Cl)c([N+](=O)[O-])c1 was read as ABHD4 inh -9.2, TDP2 absorb -9.5, LEDGF integ inh -4.8 and SIAE primary 4.5.
For COc1cc2c3c(c1)/C(=C1/SC(NC(C)=O)=NC1=O)C(=O)N3C(C)(C)C=C2C the results were ABHD4 inh 38.1*, TDP2 absorb 1.0, TCR-CD3 inh 1.1, LEDGF integ inh -0.1, HTRA1 inhibitor 9.3, SIAE primary 24.9* and ABHD4 confirm 26.7.
CCc1ccc2c(c1)/C(=C/C(=O)c1cccs1)C(=O)N2 was read as ABHD4 inh 36.9*, TDP2 absorb -6.2, TCR-CD3 inh 5.5, LEDGF integ inh -2.9, HTRA1 inhibitor -7.1, SIAE primary 11.0 and ABHD4 confirm 56.4*.
O=C(NC1CC1)c1ccc2nc([C@@H]3O[C@H](CO)[C@H](O)[C@H](O)[C@H]3O)[nH]c2c1 was read as ABHD4 inh -2.4, TDP2 absorb 2.4, TCR-CD3 inh -3.0, LEDGF integ inh 0.6 and SIAE primary 1.0.
For CCCCn1c(N)c(N(CCOC)C(=O)C2CCN(C(=O)c3ccc(F)cc3)CC2)c(=O)[nH]c1=O the results were ABHD4 inh 31.1*, TDP2 absorb -4.8, TCR-CD3 inh 1.0, LEDGF integ inh 0.7, HTRA1 inhibitor -2.4, SIAE primary 8.7 and ABHD4 confirm 4.3.
For Cc1ccc(NC(=O)Nc2cccs2)c(Cl)c1 the results were ABHD4 inh -3.5, TDP2 absorb -21.0, TCR-CD3 inh -7.7, LEDGF integ inh -2.9, HTRA1 inhibitor -3.4 and SIAE primary -4.3.
`Cc1cc(/C=C2/C(=O)NN(c3ccccc3)C2=O)c(C)n1-c1ccc(O)cc1` gave ABHD4 inh 34.1*, TDP2 absorb -17.1, TCR-CD3 inh 8.3, LEDGF integ inh -4.3, HTRA1 inhibitor 3.3, SIAE primary 0.8 and ABHD4 confirm 27.2.
`C=CCN(CC#Cc1ccccc1)CC=C` gave ABHD4 inh 0.0, TDP2 absorb 0.8, LEDGF integ inh 3.8 and SIAE primary -0.1.
COc1ccc(-c2csc(Nc3ccc(S(=O)(=O)Nc4cc(C)on4)cc3)n2)cc1C was read as ABHD4 inh 33.5*, TDP2 absorb 4.3, TCR-CD3 inh 6.4, LEDGF integ inh 2.3, HTRA1 inhibitor -43.0, SIAE primary 14.6 and ABHD4 confirm 28.6.
For CCCCNc1c(-c2cccc(-c3cc(C(C)=O)cs3)c2)nc2cc(C)ccn12 the results were ABHD4 inh 41.7*, TDP2 absorb -6.7, TCR-CD3 inh 2.0, LEDGF integ inh -3.3, HTRA1 inhibitor 5.0, SIAE primary 5.9 and ABHD4 confirm 45.7*.
`CC(=O)Nc1ccc(S(=O)(=O)Nc2c(NC3CCCCC3)c3ccccc3oc2=O)cc1` gave ABHD4 inh 3.4, TDP2 absorb -15.6, TCR-CD3 inh -2.6, LEDGF integ inh 2.1, HTRA1 inhibitor -5.7 and SIAE primary 3.0.
`O=C(O)c1cc(-c2ccc(/C=N/NC(=S)Nc3ccccc3)o2)ccc1Cl` gave ABHD4 inh 39.2*, TDP2 absorb -1.9, TCR-CD3 inh 14.8, LEDGF integ inh 5.6, SIAE primary 5.7 and ABHD4 confirm 50.1*.
CN(Cc1ccccc1)C(=O)c1cccc(NC(=O)Cc2cccc(NC(=O)C3CCN(C(=O)c4ccccc4)CC3)c2)c1 was read as ABHD4 inh -3.7, TDP2 absorb 4.2, TCR-CD3 inh 2.2, LEDGF integ inh 5.8, HTRA1 inhibitor -12.3 and SIAE primary -7.5.
Screening O=S(=O)(N=C1C=CC(=NS(=O)(=O)c2ccccc2)c2ccccc21)c1ccccc1 returned ABHD4 inh 63.8*, TDP2 absorb 6.6, TCR-CD3 inh -6.1, LEDGF integ inh 9.0, HTRA1 inhibitor -2.1, SIAE primary 3.5 and ABHD4 confirm 76.2*.
`CN(c1ccc(O)cc1)c1nc(O)c(C2=c3ccccc3=NC2=O)s1` gave ABHD4 inh 43.1*, TDP2 absorb 3.5, TCR-CD3 inh -2.8, LEDGF integ inh 3.0, HTRA1 inhibitor 7.0, SIAE primary 2.3 and ABHD4 confirm 64.9*.
`CC1=NN(c2ccccc2)C(=O)/C1=C\c1sccc1C` gave ABHD4 inh 2.1, TDP2 absorb 19.0, TCR-CD3 inh 5.4, LEDGF integ inh -3.3, HTRA1 inhibitor 5.0 and SIAE primary 7.7.
Screening CC(OC(=O)c1ccccc1C(=O)N(C)c1ccccc1)C(=O)Nc1ccc(C(N)=O)cc1 (configuration not stated) returned ABHD4 inh -5.7, TDP2 absorb -13.7, TCR-CD3 inh -3.3, LEDGF integ inh 1.5, HTRA1 inhibitor -5.4 and SIAE primary -5.6.
For Cc1ccc(S(=O)(=O)N2CCOCC2)cc1C(=O)N1CCN(c2ncccn2)CC1 the results were ABHD4 inh -4.7, TDP2 absorb -3.0, TCR-CD3 inh -11.2, LEDGF integ inh -0.4, HTRA1 inhibitor -1.3 and SIAE primary 8.9.
`O=C(NN=Cc1cccc(O)c1O)c1ccccc1` gave ABHD4 inh 38.7*, TDP2 absorb -11.7, TCR-CD3 inh 2.6, LEDGF integ inh 2.0, SIAE primary 7.7 and ABHD4 confirm 6.7.
`Nc1cc2c(cc1[N+](=O)[O-])-c1ccccc1C2=NO` gave ABHD4 inh 49.4*, TDP2 absorb 8.6, TCR-CD3 inh -5.6, LEDGF integ inh -3.9, HTRA1 inhibitor 9.3, SIAE primary -14.9 and ABHD4 confirm 21.3.
COc1cc(OC)cc(C(=O)NC(=S)NNC(=O)c2cnccn2)c1 was read as ABHD4 inh 9.8, TDP2 absorb -0.3, TCR-CD3 inh 4.8, LEDGF integ inh -1.9, HTRA1 inhibitor 7.3 and SIAE primary -1.4.
For Nc1ncc(N=Nc2cc(C(=O)O)ccc2Cl)s1 the results were ABHD4 inh 42.5*, TDP2 absorb 12.7, TCR-CD3 inh 3.8, LEDGF integ inh 1.1, HTRA1 inhibitor 5.2, SIAE primary -3.1 and ABHD4 confirm 61.6*.
`CCc1ccc(S(=O)(=O)/N=C2/C=C(Sc3ncn[nH]3)C(=O)c3ccccc32)cc1` gave HTRA1 inhibitor 25.9.

Source: PubChem BioAssay
